Source: PubChem BioAssay (Sanford-Burnham Center for Chemical Genomics)
Rows were chosen to be rich in hits. Some 2.3% of all compounds tested hit in one or more screens of this group.
SUMO1 PPI mod – alters human SUMO1 binding to SIM partners | SUMO1 binding to a labelled peptide, TR-FRET, 1 h | actives 0.33% (n = 360,000) | inhibition, % at 20 µM; in the data active means inhibition above about 37%
Target sequence (P63165 whole entry, looked up): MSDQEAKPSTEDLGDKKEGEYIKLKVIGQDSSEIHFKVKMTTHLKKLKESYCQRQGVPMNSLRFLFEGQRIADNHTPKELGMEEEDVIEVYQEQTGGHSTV
SKN-1 inh – C. elegans SKN-1 inhibition. C. elegans VP596 Pgst-4::GFP/RFP ratio, acrylamide-induced, 24 h. AID 624304. actives 0.49% (n = 360,000). inhibition, % at 21.8 µM;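 active means interference check ratio from 0.5 to 1.5 plus GFP to RFP signal ratio inhibition reaching or exceeding a fixed threshold, cut at about 30% in these data, passing the limit was not always enough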
DNMT1 block – DNMT1 (human) enzyme inhibition. P26358. DNMT1 molecular beacon, Hinp1I cleavage, fluorescence. inhibition (reported as % activation of signal), % at 10 µM. actives 0.83% (n = 360,000). AID 588458; in the data active means inhibition above about 50%
MT1-MMP act inh – inhibitors of human MT1-MMP activation. HT1080 RFP-PRO-GFP cells, GFP/RFP ratio fluorescence, overnight; percent of plate control window, DMSO zero. GFP/RFP ratio change, % at 20 µM. actives 0.061% (n = 360,000). AID 651647;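 active means GFP/RFP ratio change of at least 30% with cell ATP level not reduced by more than half and red fluorescence within 50% of control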
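Test system: HT1080 cells expressing an RFP-PRO-GFP fluorescent reporter construct / Compound dosing: single-point 20 µM compound, 1% DMSO / Schedule: cells overnight before dosing, compound overnight, 37 °C, 5% CO2 / Evaluation: GFP/RFP fluorescence ratio / Control set: DMSO and RFP-L50D-GFP cell wells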
CSN deneddyl inh – CSN deneddylation inhibition; Q92905; Purified CSN, SCF-Nedd8-OG deneddylation, fluorescence polarization; inhibition, % at 12.5 µM; actives 0.38% (n = 360,000);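 active means pattern-corrected inhibition above about 35%, with an unprinted fluorescence ratio check between 0.5 and 1.5, limit read from the data, passing the limit was not always enough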
Target sequence (Q92905 whole entry, looked up, one chain of several): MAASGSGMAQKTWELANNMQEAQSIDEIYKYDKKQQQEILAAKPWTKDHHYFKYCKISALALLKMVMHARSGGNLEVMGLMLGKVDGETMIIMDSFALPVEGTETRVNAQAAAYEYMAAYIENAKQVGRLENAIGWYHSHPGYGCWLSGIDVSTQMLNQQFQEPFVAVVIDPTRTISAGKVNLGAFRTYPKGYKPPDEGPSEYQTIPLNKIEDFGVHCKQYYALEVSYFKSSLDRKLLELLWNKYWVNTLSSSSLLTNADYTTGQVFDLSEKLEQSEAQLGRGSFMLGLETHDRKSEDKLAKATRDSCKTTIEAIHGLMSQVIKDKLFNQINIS
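Assay system: Purified human Csn5 enzyme expressed in HEK293T cells | Amount: Enzyme 0.24 nM | Measured by: Fluorescence polarization readout | Medium: Tris/NaCl/DTT buffer, pH 7.5 | Compound dosing: One concentration, 12.5 µM, 0.25% DMSO | Times: 90 min incubation of compound, enzyme and substrate at room temperature | Control set: no-enzyme wells high, enzyme-with-substrate wells low | Read-out: % inhibition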
Rpn11 inh – inhibitors of human proteasome Rpn11 | human 26S proteasome, Ub4-pepOG fluorescence polarization; 20S core pre-blocked with epoxomicin | actives 0.59% (n = 360,000) | AID 588493 | inhibition, % at 20 µM;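 active means inhibition at 20 µM, scaled to each plate's controls, above about 33%, limit read from the data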
Target sequence (O00487 whole entry, looked up): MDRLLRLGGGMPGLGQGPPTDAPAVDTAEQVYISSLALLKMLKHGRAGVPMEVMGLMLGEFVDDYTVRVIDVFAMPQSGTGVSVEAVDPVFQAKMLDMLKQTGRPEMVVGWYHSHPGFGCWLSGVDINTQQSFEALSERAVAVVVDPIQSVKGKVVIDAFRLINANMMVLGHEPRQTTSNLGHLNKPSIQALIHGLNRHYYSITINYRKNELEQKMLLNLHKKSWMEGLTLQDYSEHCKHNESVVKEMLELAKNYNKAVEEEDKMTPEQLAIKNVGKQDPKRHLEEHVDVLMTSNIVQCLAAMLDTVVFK
Beacon interf DR – counter-screen for DNMT1 inhibitors: spectral interference, dose response; molecular beacon fluorescence; 200 tested, under 10 active; IC50, µM; shares compounds with DNMT1 block; call rule not given here
DNMT1 confirm – DNMT1 inhibition confirmation, single concentration; actives 8% (n = 2,300); AID 602385; inhibition, % at 10 µM; shares compounds with DNMT1 block; DNMT1 molecular beacon HinP1I cleavage, fluorescence;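 active means average inhibition of at least 30% in the single-concentration confirmation test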
DNMT1 interf – counter-screen for DNMT1 inhibitors: spectral interference; shares compounds with DNMT1 block; DNMT1 molecular beacon spectral interference counterscreen, fluorescence 485/520; activation (fluorescence interference), % at 10 µM; actives 1% (n = 2,300);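 active means activation of at least 30% at 10 µM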;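 further: DNMT1 catalytic domain with a HinP1I cleavage step and a FAM/dabcyl DNA beacon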
Rpn11 confirm – confirmation of human proteasome Rpn11 inhibitors. inhibition, % at 20 µM. actives 29% (n = 1,900). shares compounds with Rpn11 inh. purified human 26S proteasome, Ub4-pepOG fluorescence polarization; proteasome pretreated with epoxomicin
MMP-2 counter-1 – blocks human MMP-2, flagging nonselective RPN11 hits; shares compounds with Rpn11 inh; recombinant MMP-2, FRET peptide cleavage fluorescence; inhibition, % at 20 µM; actives 4% (n = 1,900);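 further: human MMP-2 activated beforehand with APMA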
Thrombin FP – thrombin (bovine) inhibition counter-screen. shares compounds with Rpn11 inh. bovine thrombin cleavage of Ub4-pepOG, fluorescence polarization. actives 13% (n = 1,900). inhibition, % at 20 µM;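 active means mean inhibition at least 40% at 20 µM, or signal 3 deviations below plate average, so some actives read negative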
CSN deneddyl val – Csn5 (human) deneddylation inhibition, single-concentration validation. shares compounds with CSN deneddyl inh. Csn5 deneddylation of SCF-Nedd8OG, fluorescence polarization, 90 min. inhibition, % at 16.6 µM. actives 62% (n = 540). AID 720654; in the data active means inhibition above about 50%
MMP-2 counter-2 – counter-screen for CSN deneddylation inhibitors: human MMP-2 inhibition; AID 720655; inhibition, % at 16.6 µM; shares compounds with CSN deneddyl inh; actives 33% (n = 540); recombinant MMP-2, FRET substrate fluorescence, 60 min;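 active means corrected plate-normalized z-score of 5 or more, or -5 or less, or inhibition of 15% or more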
Thrombin cntr – thrombin (bovine) inhibition, counter-screen for CSN hits; actives 49% (n = 540); bovine thrombin cleavage of Ub4-pepOG, fluorescence polarization; shares compounds with CSN deneddyl inh; inhibition, % at 16.6 µM;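 active means inhibition at or above a set limit, with a fluorescence interference ratio between 0.5 and a set maximum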
Large screens that a line does not name were inactive (follow-up assays come after a bar, where shown); ! = not active in a repeat. Unless noted, no stated cut-off is given here; in the data, active means inhibition above about 40%; inactive means the rest.

COc1cc2c(C#N)c(N3CCCC3)nc(N)c2c(N)n1	SUMO1 PPI mod 55.5, DNMT1 block 99.2, CSN deneddyl inh 35.0! | DNMT1 confirm inactive | DNMT1 interf inactive | CSN deneddyl val 67.5 | MMP-2 counter-2 -45.1 | Thrombin cntr inactive
Cc1cc(/C=C2\SC(=S)NC2=O)c(C)n1C	SUMO1 PPI mod 42.7, DNMT1 block 91.9, CSN deneddyl inh 76.1, Rpn11 inh 130.0 | DNMT1 confirm inactive | DNMT1 interf inactive | Rpn11 confirm 121.4 | MMP-2 counter-1 inactive | Thrombin FP 91.5 | CSN deneddyl val 53.4 | MMP-2 counter-2 23.8 | Thrombin cntr 39.4
CCC1=NN2C(=N)/C(=C\c3ccc(SCc4ccco4)o3)C(=O)N=C2S1	SUMO1 PPI mod 54, DNMT1 block 108, CSN deneddyl inh 78, Rpn11 inh 80 | DNMT1 confirm inactive | DNMT1 interf inactive | Rpn11 confirm inactive | MMP-2 counter-1 inactive | Thrombin FP inactive | CSN deneddyl val inactive | MMP-2 counter-2 16 | Thrombin cntr 17
Cc1cccc2c(SCC(=O)NCC3CCCO3)nc(-c3ccc(F)cc3)nc12 (stereo not drawn)	none | DNMT1 confirm inactive | DNMT1 interf inactive
CCOC(=O)CN1C(=O)S/C(=C/c2ccc(N3CCCCC3)o2)C1=O	none (not shown: Rpn11 inh)
COC(=O)/C=C1\OCc2ccccc21	none (no result: DNMT1 block, Rpn11 inh)
O=C(Nc1ccccc1)OC[C@@H]1C=CS(=O)(=O)N1Cc1ccc(Br)cc1	none
Cc1ccc(NC(=O)c2cc(-c3ccco3)on2)cc1	none
CCN(CC)C(=O)c1cccc(-c2csc(C(C)(O)c3cccc(F)c3)n2)c1 (stereo not drawn)	none
Cc1ccc(C(=O)OCC(=O)c2ccc(CC(=O)N3CCOCC3)s2)cc1C	none
O=C(N/N=C/C=C/c1ccc([N+](=O)[O-])cc1)c1cccs1	DNMT1 block 96.9, CSN deneddyl inh 56.4, Rpn11 inh active | DNMT1 confirm inactive | DNMT1 interf inactive | Rpn11 confirm 113.3 | MMP-2 counter-1 45.0 | Thrombin FP 40.7 | MMP-2 counter-2 58.7 | Thrombin cntr 30.1
O=C1NC[C@H](CCCCN2C[C@H](Cc3ccc(O)cc3)N(CC3CCCCC3)C(=O)C2=O)N(Cc2ccccc2)C1=O	none (no result: DNMT1 block, Rpn11 inh)
O=C(CN1C(=O)/C(=C/c2ccco2)SC1=S)Nc1ccc(O)c(C(=O)O)c1	SUMO1 PPI mod 83.8, DNMT1 block 86.7, CSN deneddyl inh 56.2, Rpn11 inh 81.2 | DNMT1 confirm inactive | DNMT1 interf inactive | Rpn11 confirm inactive | MMP-2 counter-1 inactive | Thrombin FP inactive | CSN deneddyl val 56.7 | MMP-2 counter-2 21.3 | Thrombin cntr inactive
COC(=O)c1ccc(NC(=O)c2ccc(NC(=O)c3ccco3)cc2)cc1	SUMO1 PPI mod 54, DNMT1 block 58, CSN deneddyl inh 67, Rpn11 inh 96 | DNMT1 confirm inactive | DNMT1 interf inactive | Rpn11 confirm 85 | MMP-2 counter-1 inactive | Thrombin FP inactive | CSN deneddyl val 104 | MMP-2 counter-2 inactive | Thrombin cntr inactive
COc1ccc(N2CCN(C(CNC(=O)C(=O)NCCCO)c3ccco3)CC2)cc1 (stereo not drawn)	none
COc1ccc(CCn2c(N)c(C(=O)NCc3ccco3)c3nc4ccccc4nc32)cc1OC	SUMO1 PPI mod 43.9, DNMT1 block 54.2, CSN deneddyl inh 38.0, Rpn11 inh 45.2 | DNMT1 confirm inactive | DNMT1 interf inactive | Rpn11 confirm inactive | MMP-2 counter-1 inactive | Thrombin FP inactive | CSN deneddyl val 96.4 | MMP-2 counter-2 inactive | Thrombin cntr inactive
O=C(CCCN1C(=O)/C(=C\c2ccco2)SC1=S)Nc1ccc(O)cc1C(=O)O	SUMO1 PPI mod 63.5, DNMT1 block 98.6, CSN deneddyl inh 48.3, Rpn11 inh 40.3 | DNMT1 confirm inactive | DNMT1 interf inactive | Rpn11 confirm inactive | MMP-2 counter-1 inactive | Thrombin FP inactive | CSN deneddyl val 65.9 | MMP-2 counter-2 23.8 | Thrombin cntr 23.4
O=C(C1COc2ccccc2O1)N1CCN(S(=O)(=O)c2cc(F)ccc2F)CC1 (stereo not drawn)	none
Cc1cc(-c2nc3c4c5c(sc4[nH]c(=O)n3n2)CCC5)c(C)o1	DNMT1 block 65.7, CSN deneddyl inh 36.0 | DNMT1 confirm inactive | DNMT1 interf inactive | CSN deneddyl val 91.9 | MMP-2 counter-2 inactive | Thrombin cntr inactive
O=C(CCCN1C(=O)/C(=C/c2ccco2)SC1=S)Nc1cccc(C(=O)O)c1	SUMO1 PPI mod 50.3, DNMT1 block 86.1, CSN deneddyl inh 44.8, Rpn11 inh 36.6 | DNMT1 confirm inactive | DNMT1 interf inactive | Rpn11 confirm inactive | MMP-2 counter-1 45.4 | Thrombin FP inactive | CSN deneddyl val 80.0 | MMP-2 counter-2 25.1 | Thrombin cntr inactive
O=C1NN(c2ccc(Cl)cc2)C(=O)/C1=C\c1ccc(-c2cccc(C(=O)O)c2)o1	SUMO1 PPI mod 40.4, DNMT1 block 94.9, CSN deneddyl inh 36.5, Rpn11 inh 103.6 | Beacon interf DR inactive | DNMT1 confirm 33.5 | DNMT1 interf inactive | Rpn11 confirm 141.9 | MMP-2 counter-1 inactive | Thrombin FP inactive | CSN deneddyl val inactive | MMP-2 counter-2 15.4 | Thrombin cntr 24.1
O=C(Nc1ccc(F)cc1)c1sc2cc(C(F)(F)F)cnc2c1-c1cccs1	none
